Bioassay records (PubChem BioAssay)
An excerpt weighted towards active compounds, which were near 2.8% of everything screened.
RAM network inh: blocks the yeast RAM network. S. cerevisiae dse1pr::URA3 reporter, 5-FOA growth OD615, 2 d; analog-sensitive cbk1-as2 kinase mutant strain. inhibition, % at 50 µM. 190,000 tested, 1.8% active;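 active = inhibition above a set limit, 3 SD over mean compound inhibition, cut at about 8.4% in these data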;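 note: inhibition rescues growth on 5-FOA so higher OD means more RAM inhibition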
Yeast lifespan up: yeast lifespan extension. S. cerevisiae growth with nicotinamide, OD615; deaD strain in restrictive glucose medium. inhibition of the nicotinamide effect, % at 10 µM. 130,000 tested, 0.68% active. AID 775;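 active = inhibition above a set limit, placed 3 SD over the median of all compounds, cut at about 26% in these data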
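Assay system: DeaD-strain S. cerevisiae. Medium: CSMM-D glucose medium, restrictive. Reagent: nicotinamide, 1.5 mM, co-present with compound. Compound: 10 µM single point, 0.25% DMSO. Schedule: culture preincubation 4 h, compound exposure 48 h, both 30 °C. Detection: absorbance at 615 nm.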
TNAP act hiacc: TNAP (human) activation, high acceptor; P05186; purified TNAP, CDP-star luminescence, 1 M DEA, 30 min; hits give high values; 0 = EDTA background, 1 = DMSO-only activity; activation factor at 20 µM; 200,000 tested, under 10 active;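 active = activation factor at least 2 at 20 µM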
Target sequence (P05186 whole entry, looked up): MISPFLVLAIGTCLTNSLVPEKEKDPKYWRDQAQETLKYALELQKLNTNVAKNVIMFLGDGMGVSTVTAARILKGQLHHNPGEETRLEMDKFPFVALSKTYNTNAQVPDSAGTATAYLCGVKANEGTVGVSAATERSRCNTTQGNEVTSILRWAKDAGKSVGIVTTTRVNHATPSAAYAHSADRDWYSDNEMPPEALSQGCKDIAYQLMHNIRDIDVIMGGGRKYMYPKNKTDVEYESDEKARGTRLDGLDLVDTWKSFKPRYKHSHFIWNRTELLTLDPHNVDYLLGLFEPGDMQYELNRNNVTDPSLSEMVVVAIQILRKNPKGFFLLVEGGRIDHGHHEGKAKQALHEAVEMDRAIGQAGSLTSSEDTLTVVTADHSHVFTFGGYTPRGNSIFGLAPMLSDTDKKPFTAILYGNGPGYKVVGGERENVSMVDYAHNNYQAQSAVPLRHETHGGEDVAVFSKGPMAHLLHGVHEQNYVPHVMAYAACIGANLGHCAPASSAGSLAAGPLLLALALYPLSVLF
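Assay system: human TNAP; Input: enzyme diluted 1/800 final; Reagent: CDP-star luminogenic substrate at 100 µM final; Timing: 30 min, room temperature; Signal: luminescence; Evaluation: TNAP activation factor scaled between EDTA and DMSO control wells.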
TNAP inh no acc: blocks human TNAP activity with no phosphate acceptor present; purified TNAP, CDP-star luminescence, 30 min; inhibition, % at 20 µM; 200,000 tested, 0.26% active;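 active = tissue-nonspecific alkaline phosphatase inhibition above about 50% at 20 µM in the single-dose screen, limit read from the data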
TNAP inh hiacc: TNAP (human) inhibition, high acceptor | P05186 | purified TNAP, CDP-star luminescence, 1 M DEA | inhibition, % at 20 µM | 200,000 tested, 0.03% active | AID 1135;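 active = over 50% inhibition of tissue-nonspecific alkaline phosphatase at 20 µM in the single-dose screen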
Yeast growth inh: chemicals that inhibit yeast BB579 growth in restrictive medium (lifespan-shortening candidates) | AID 804 | inhibition, % at 10 µM | S. cerevisiae BB579 growth, OD615, 48 h | 140,000 tested, 0.51% active;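 active = inhibition above a set limit, 3 SD over the mean compound inhibition, cut at about 44% in these data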
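controls = amphotericin B 10 µg/mL, positive | assay system = DeaD yeast strain BB579 | schedule = 48 h compound exposure at 30 °C after 4 h preincubation | detection = OD615 turbidity measurement | medium = restrictive CSMM-D medium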
Hits are given with their value; – = inactive; · = no result given.

SMILES	RAM network inh	Yeast lifespan up	TNAP act hiacc	TNAP inh no acc	TNAP inh hiacc	Yeast growth inh
COCCOC(=O)c1c(NC(=O)CN2CCCc3ccccc32)sc(C(N)=O)c1C	11.4	–	–	–	–	–
COc1ccccc1C(=O)COC(=O)c1ccccc1OCC(=O)Nc1ccc(SC(F)F)cc1	9.2	–	–	–	–	–
CC(=C1C(=O)c2ccccc2C1=O)N1CCN(C/C=C/c2ccccc2)CC1	–	57	–	–	–	–
CC1(C)CC(=O)C(N=Nc2cc3c(cc2[N+](=O)[O-])OCCO3)=C(O)C1	9.5	·	–	–	–	·
COC(=O)c1cc(=O)n(Cc2ccco2)c(=Nc2ccc(F)c(Cl)c2)s1	–	–	–	–	–	–
CC(C)(C)C(=O)O/N=C1/C(=O)N(c2ccccc2)c2ccccc21	–	–	–	–	–	67
COCCN(Cc1ccccc1)C(=S)Nc1ccc(Cl)cc1	–	·	–	–	–	·
CCOC(=O)c1c(-c2cccs2)csc1NC(=O)c1ccncc1	9.6	–	–	–	–	–
Cc1ccc(C(C(=O)NCc2ccccc2)N(Cc2cccs2)C(=O)c2ccc3c(c2)OCCO3)cc1 (stereo unspecified)	–	–	–	–	–	–
CCOC(=O)c1cc(-c2ccc(Cl)cc2)nc2c1c(=O)[nH]c(=O)n2CCOC	–	·	–	–	–	·
NC(=O)NCc1ccc(Cl)cc1	–	59	–	–	–	–
Cc1cccc(N(C(=O)CCC(=O)Nc2nccs2)C(C(=O)NC(C)(C)C)c2ccc(O)cc2)c1 (stereo unspecified)	–	·	–	–	–	·
COc1ccc(NC(=S)N2CCCC2c2ccc(OC)c(OC)c2)cc1 (stereo unspecified)	9.9	·	–	–	–	·
O=C(O)c1ccc(N2C(=O)/C(=C/C=C/c3ccccc3)SC2=S)cc1	–	·	–	–	–	·
C=CCNC(=S)NNC(=O)C(CCCC)CC(C)(C)O (stereo unspecified)	–	·	–	–	–	–
O=S(=O)(NC1CCCC1)c1ccc(S(=O)(=O)N(Cc2cccs2)CC2CCCO2)cc1 (stereo unspecified)	9.6	–	–	–	–	–
O=C(O)c1ccc(N2CCCCS2(=O)=O)cc1	–	·	–	–	–	·
CC(C)(C)NC(=O)COC(=O)CCC(=O)c1cccs1	–	·	–	–	–	·
Cc1cc(-c2n[nH]c(=S)n2/N=C/c2cc([N+](=O)[O-])ccc2Cl)n[nH]1	–	–	–	–	–	96
COc1ccc(CCn2c(N)c(S(=O)(=O)c3cccs3)c3nc4ccccc4nc32)cc1OC	8.4	–	–	–	–	–
Cc1cc(C)n(Cc2ccc(Cl)cc2Cl)c(=O)c1S(=O)(=O)c1ccccc1	8.9	–	–	–	–	–
C=CCN1C2CCCC1CC(NC(=S)Nc1ccc(Cl)cc1)C2 (stereo unspecified)	–	·	–	–	–	·
C=COC(=O)CSc1nc(-c2cccs2)ccc1C#N	–	–	–	–	–	–
Cc1cccc(-n2c(SCC(=O)N3CC(=O)Nc4ccccc43)nc3ccccc3c2=O)c1C	9.6	–	–	–	–	–
Cc1cc(C)cc(NC(=S)N2CCC(NC(=O)c3ccccc3C)CC2)c1	–	·	–	–	–	·
SMILES	RAM network inh	Yeast lifespan up	TNAP act hiacc	TNAP inh no acc	TNAP inh hiacc	Yeast growth inh
C#CCSc1nc(Cc2ccc(Cl)cc2)nc2ccccc12	8.6	–	–	–	–	–
COc1cccc(/C=N/NC(N)=S)c1OCc1ccccc1Cl	8.8	–	–	–	–	–
O=C1C2C3C=CC(C3)C2C(=O)N1c1n[nH]c(-c2ccccc2)n1 (stereo unspecified)	–	–	–	95.8	–	–
Cc1cccc(C(=O)N2CCC(=O)N(C(COCc3cccc(Cl)c3)Cc3ccccc3)CC2)c1 (stereo unspecified)	–	–	–	–	–	–
O=C(OCC(=O)c1cccs1)c1ccccc1	–	–	–	–	–	–
COc1ccc(Cc2[nH]n3c(=O)c(Cl)c(C)nc3c2-c2ccccc2)cc1	11	·	–	–	–	·
N#CSCC(=O)c1cccc2ccccc12	–	–	–	–	–	84
Cc1ccccc1C(=O)c1cccn1CC(=O)NCc1ccc2c(c1)OCO2	–	–	–	–	–	–
C/C(CCc1ccc2c(c1)OCO2)=N\N=C(/N)SC1CC(=O)N(c2ccc(Cl)cc2)C1=O (stereo unspecified)	–	–	–	–	–	–
O=c1cc(-c2ccccc2)[nH]n1-c1nc2ccccc2[nH]1	–	–	–	–	–	97
O=C(COc1c(Br)cc(Br)c2cccnc12)N1CCc2ccccc2C1	–	–	–	–	–	99
O=C(COC(=O)C1CCCC1)NCc1ccc(Cl)cc1	–	·	–	–	–	·
COc1cc(C(=O)Nc2cc(-c3nc4cc(C)ccc4o3)ccc2C)cc(OC)c1OC	–	–	–	–	–	–
C=CCn1c(=NC(=O)c2sc3ccccc3c2Cl)sc2cc(S(N)(=O)=O)ccc21	–	–	–	–	–	–
N/C(Cc1ccc(Cl)cc1)=N\OC(=O)C1CCCCC1	–	–	–	–	–	100
Nc1c(S(=O)(=O)c2ccccc2)c2nc3ccccc3nc2n1C1CC1	–	·	–	–	–	·
CCCCCOC(=O)CC(C(=O)OCCCCC)N1CCCCC1 (stereo unspecified)	–	·	–	–	–	–
CCc1ccc2c(c1)C1(NN=C(c3ccc(C)cc3)S1)C(=O)N2 (stereo unspecified)	–	·	–	–	–	96.3
Cc1cc([N+](=O)[O-])cnc1NC(C)c1ccccc1 (stereo unspecified)	–	–	–	–	–	–
Cc1ccc(/C=N/Nc2ccnc3cc(Cl)ccc23)c(C)c1	–	–	–	–	–	68
CCN1C(=O)[C@H]2[C@H]3[C@H](O)[C@H](O)C/C(=N\O[C@H](C)c4cn([C@H](CO)Cc5ccccc5)nn4)[C@@H]3CC[C@H]2C1=O	–	–	–	–	–	–
CC(C)OP(=O)(OC(C)C)C(C)NC(=O)Cc1ccccc1 (stereo unspecified)	–	·	–	–	–	·
CC1(C)CCCC(C)(C)N1CC(O)COCCOc1ccc(Br)cc1 (stereo unspecified)	–	–	–	–	–	–
COc1ccc2c(c1)S/C(=C\C(=O)c1ccncc1)N2C	–	–	–	–	–	92
